Compound activity deposited in PubChem BioAssay by The Scripps Research Institute Molecular Screening Center.
Rows were chosen to be rich in hits. Some 1.3% of all compounds tested hit in one or more screens of this group.
NR2E3 ag-1: NR2E3 (human) agonism. GST-NR2E3/biotin-RetCOR TR-FRET, 1536-well. inhibition of corepressor binding, % at 4.78 µM. actives 0.12% (n = 320,000). AID 2300;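 active means percent inhibition above the cutoff of mean plus 3 SD of all tested compounds, set per screening campaign, cut at about 20% in these data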;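 further: 0% = DMSO wells and 100% = biotin wells as full block of FRET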
Target sequence (Q9Y5X4 whole entry, looked up): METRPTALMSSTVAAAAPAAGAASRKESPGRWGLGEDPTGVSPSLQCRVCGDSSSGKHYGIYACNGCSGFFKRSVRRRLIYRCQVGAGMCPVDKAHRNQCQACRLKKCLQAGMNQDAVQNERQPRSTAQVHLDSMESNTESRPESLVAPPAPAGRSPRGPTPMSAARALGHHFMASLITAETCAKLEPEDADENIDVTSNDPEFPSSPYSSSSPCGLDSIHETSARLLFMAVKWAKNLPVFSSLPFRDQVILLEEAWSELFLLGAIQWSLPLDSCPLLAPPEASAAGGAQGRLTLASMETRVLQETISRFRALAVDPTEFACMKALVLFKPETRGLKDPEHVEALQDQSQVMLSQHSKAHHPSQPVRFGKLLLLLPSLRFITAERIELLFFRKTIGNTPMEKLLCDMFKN
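system = GST-tagged NR2E3 plus biotinylated RetCOR corepressor | input = 1.35 nM GST-NR2E3 | also added = 7 nM biotin-RetCOR | schedule = 5 h incubation at 4 °C | measured by = TR-FRET with europium anti-GST and streptavidin-D2, 340 nm excitation | read-out = percent loss of FRET ratio relative to control wells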
PP1 counter: PP1-alpha (human) inhibition in PP5 counter-screen; P62136; purified PP1alpha, OMFP fluorescence; inhibition, % at 6.7 µM; actives 0.9% (n = 320,000);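 active means inhibition above the mean inhibition of all tested compounds plus 3 SD, computed separately for each screening campaign, cut at about 15% in these data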
Target sequence (P62136 whole entry, looked up): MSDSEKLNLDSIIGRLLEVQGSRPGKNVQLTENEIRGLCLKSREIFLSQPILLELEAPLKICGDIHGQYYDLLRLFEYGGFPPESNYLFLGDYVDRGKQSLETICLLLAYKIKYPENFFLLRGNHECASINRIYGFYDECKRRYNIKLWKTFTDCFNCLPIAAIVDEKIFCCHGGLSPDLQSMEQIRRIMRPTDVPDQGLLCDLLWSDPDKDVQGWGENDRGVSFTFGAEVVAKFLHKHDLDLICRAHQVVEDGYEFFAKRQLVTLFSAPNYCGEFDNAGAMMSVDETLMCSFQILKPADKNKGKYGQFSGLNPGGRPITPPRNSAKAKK
PP5 primary: PP5 (human) phosphatase inhibition | P53041 | purified PP5c, OMFP substrate fluorescence | inhibition, % at 6.7 µM | actives 0.18% (n = 320,000) | AID 1987;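 active means inhibition above the campaign's mean inhibition across all tested compounds plus 3 SD, cut at about 9.5% in these data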;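 further: 0% = DMSO only and 100% = 100 µM cantharidin control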
NR2E3 ag-2: activates human NR2E3 receptor; inhibition of corepressor binding, % at 3.98 µM; actives 0.35% (n = 360,000); Q9Y5X4; CHO-S Gal4-NCOR/VP16-NR2E3 two-hybrid, luciferase;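 active means inhibition above the mean of all tested compounds plus 3 SD, cut at about 70% in these data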;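 further: 0% = DMSO with NR2E3 transfected cells and 100% = cells lacking NR2E3 construct; higher means lower luciferase signal from less NR2E3 corepressor binding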
PP1 confirm: human PP1 phosphatase inhibition, confirmation; shares compounds with PP1 counter; purified PP1alpha, OMFP substrate fluorescence; inhibition, % at 6.7 µM; actives 52% (n = 1,900); AID 2358;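 active means mean PP1 inhibition above a set limit taken from the earlier primary screen, cut at about 15% in these data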
PP5 inh counter: PP5 phosphatase inhibition, counter-screen for PP1 inhibitors. shares compounds with PP1 counter. purified PP5c, OMFP fluorescence. inhibition, % at 6.7 µM. actives 4% (n = 1,900). AID 2360;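 active means mean PP5 inhibition over triplicate wells above about 9.5% taken from the earlier PP1 screen, limit read from the data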
NR2E3 ag conf: NR2E3 agonism confirmed in two-hybrid assay; actives 51% (n = 2,300); AID 624378; inhibition, % at 3.98 µM; shares compounds with NR2E3 ag-2; CHO-S mammalian two-hybrid NR2E3-NCOR, luciferase luminescence;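 active means average inhibition above a cutoff equal to the mean inhibition of all tested compounds plus one SD, cut at about 70% in these data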;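 further: 0% = DMSO in NR2E3 cells and 100% = DMSO in cells lacking NR2E3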
VP16 counter: reduces GAL4-VP16 reporter signal in NR2E3 counterscreen. CHO-S GAL4-VP16 luciferase reporter, luminescence. AID 624379. shares compounds with NR2E3 ag-2. actives 29% (n = 2,300). inhibition, % at 3.98 µM;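 active means mean inhibition above a cutoff equal to the average over all tested compounds plus one standard deviation, cut at about 70% in these data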;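 further: luciferase from a UAS reporter driven by GAL4-VP16 transactivation; 0% = DMSO with VP16-transfected cells and 100% = DMSO with cells lacking VP16; higher means less reporter light so more repression of VP16 activity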
The depositor's hits bear a star; . = no result shown.

SMILES	NR2E3 ag-1	PP1 counter	PP5 primary	NR2E3 ag-2	PP1 confirm	PP5 inh counter	NR2E3 ag conf	VP16 counter
NC(=O)CC(NC(=O)Cc1cccc2ccccc12)c1ccc(NC2CCCC2)c([N+](=O)[O-])c1 (centres undefined)	.	.	.	-4.9	.	.	.	.
N#Cc1c(-c2ccccc2)nc(SCc2ccc(Cl)cc2)[nH]c1=O	5.6	17.9*	6.1	72.2*	12.2	-1.9	58.4	35.7
COc1cnc(-c2ccccn2)nc1Sc1ccccc1Cl	-4.6	46.6*	6.2	90.8*	51.4*	6.3	90.0*	25.0
COc1ccc(C2CC(=O)CC(=O)C2n2cncn2)cc1 (centres undefined)	3.0	-1.9	1.4	-18.4	.	.	.	.
CC(C)Cn1c(N)c(C(=O)COC(=O)/C=C/c2ccccc2)c(=O)n(C)c1=O	6.9	37.4*	3.5	73.9*	0.1	-1.4	25.9	56.4
CCCCn1nnnc1C(c1ccccc1)N1CCN(c2ccc(F)cc2)CC1 (centres undefined)	.	.	.	-18.8	.	.	.	.
c1ccc(-c2nc(N3CCCCCC3)c3ccccc3n2)nc1	-1.1	26.9*	0.0	109.3*	25.6*	-2.0	100.4*	72.7*
Cn1nnnc1Sc1ncnc2scc(-c3cccc(Br)c3)c12	.	.	.	50.7	.	.	26.2	45.6
O=C(c1[nH]c(C(F)(F)F)nc1-c1ccccc1)N1CCOCC1	.	.	.	-3.5	.	.	.	.
Cc1cccc(Nc2nc(NCc3ccco3)c3ccccc3n2)c1	5.0	25.1*	10.3*	73.6*	13.6	4.0	99.8*	87.0*
Cc1cccnc1Nc1nc(-c2ccccn2)cs1	3.6	28.4*	6.4	77.2*	35.6*	5.1	99.8*	2.5
CCOc1ccccc1/C=N/NC(=O)c1cc(C(C)C)[nH]n1	7.0	-3.4	-0.7	4.7	.	.	.	.
O=C(O)C1C2CCC1C(O)C2 (centres undefined)	.	.	.	12.8	.	.	.	.
c1ccc(CCNc2nc(-c3ccccn3)nc3ccccc23)cc1	0.1	29.2*	4.2	103.2*	49.6*	-4.5	99.8*	84.6*
CCCCCCOc1ccc(C(=O)O)cc1	0.7	-5.4	1.9	-24.1	.	.	.	.
O=C(NC(c1ccc(Cl)cc1)c1ccsc1)C1CCN(Cc2ccc(Oc3ccccc3)cc2)CC1 (centres undefined)	.	.	.	-21.0	.	.	.	.
Cc1cc(/C=N/n2cnnc2)c(C)n1-c1ccc(OCc2ccc(Cl)cc2Cl)cc1	1.9	26.6*	2.0	111.4*	42.3*	0.4	98.1*	89.3*
CC(C)Nc1ncnc2c1ncn2[C@H]1CN(C2CCCC2)C[C@@H](CO)O1	.	.	.	16.4	.	.	.	.
CC(=O)Nc1cc(NC(C)=O)cc(C(=O)OCC(=O)c2ccc3c(c2)NC(=O)CO3)c1	0.3	-3.1	1.4	20.8	.	.	.	.
CN(Cc1cn(Cc2ccc(Cl)cc2)nn1)C1CN(Cc2cn(Cc3ccc(Cl)cc3)nn2)S(=O)(=O)C1 (centres undefined)	.	.	.	-11.7	.	.	.	.
O=c1[nH]c(C2CCN(S(=O)(=O)Cc3ccccc3)CC2)nc2c1nnn2Cc1ccccc1	0.0	3.6	2.2	-7.4	.	.	.	.
COc1cnc(-c2ccccn2)nc1Oc1cccc(Cl)c1	1.3	52.6*	5.7	62.5	46.2*	-1.2	15.1	3.5
CN1CCN(S(=O)(=O)c2cccc(C(=O)Oc3ccc(Br)cc3F)c2)CC1	2.0	34.1*	-0.8	12.4	-1.9	-3.6	.	.
O=C(NC1CCCCC1)C(CCc1ccccc1)N1CCc2ccccc2C1 (centres undefined)	.	.	.	-5.5	.	.	.	.
COc1cnc(-c2ccccn2)nc1Sc1c(Cl)cccc1Cl	0.6	49.6*	4.7	90.9*	40.6*	0.8	23.6	3.2
SMILES	NR2E3 ag-1	PP1 counter	PP5 primary	NR2E3 ag-2	PP1 confirm	PP5 inh counter	NR2E3 ag conf	VP16 counter
COc1ccc(Oc2nc(-c3ccccn3)ncc2OC)cc1	1.4	21.5*	2.9	73.2*	32.2*	3.1	20.9	-25.7
O=C(Nc1nc(-c2ccccc2)cs1)c1ccccc1NS(=O)(=O)c1ccc(F)cc1	3.9	21.0*	9.2	95.3*	21.4*	12.7*	99.0*	85.3*
Cc1cc(C(=O)C(C)OC(=O)c2ccc(NC(=O)CC#N)cc2)c(C)n1-c1ccccc1 (centres undefined)	1.6	18.9*	2.8	50.3	5.9	-0.2	-16.8	-8.8
CCc1cccc(CC)c1N1C(=O)C2=C(SCCCS2)C1=O	.	.	.	-3.4	.	.	.	.
COCCNC(=O)C1(C)CCN(C(=O)c2oc3ccccc3c2C)C1 (centres undefined)	.	.	.	-4.7	.	.	.	.
COc1ccc(C)cc1S(=O)(=O)N1CCCC(C(=O)N2CCN(c3ccccc3F)CC2)C1 (centres undefined)	-0.9	-12.2	-0.3	22.1	.	.	.	.
Nc1nc(-c2ccccn2)nc(N)c1Cc1c(F)cccc1Cl	-2.5	27.2*	1.2	86.4*	46.8*	-2.2	97.9*	22.7
CCOC(=O)c1cnc(-n2nc(C)cc2C)nc1NC1CCCC1	2.4	22.4*	2.4	94.0*	26.5*	0.8	29.8	-0.2
CCC1CCc2sc(C(=O)OCC(=O)N(CCOC)c3c(N)n(Cc4ccccc4)c(=O)[nH]c3=O)cc2C1 (centres undefined)	0.4	1.3	5.9	-7.0	.	.	.	.
O=C1OC[C@H](Cc2ccc3c(c2)OCO3)/C1=C\c1ccc2c(c1)OCO2	-0.1	-0.3	0.3	52.2	.	.	36.1	40.3
CCOC(=O)c1cnc(-n2nc(C)cc2C)nc1NCCc1ccccc1	2.7	57.0*	6.8	85.7*	50.7*	-1.1	11.9	-6.9
COc1ccc(CCNc2nc(-c3ccccn3)cs2)cc1OC	-1.4	46.8*	3.2	68.3	41.2*	-5.0	10.3	-39.7
CCCOc1ccc(C2C3=C(Nc4nc(N)[nH]c(=O)c42)c2ccccc2C3=O)cc1 (centres undefined)	-1.9	18.9*	-0.6	0.8	16.5*	3.1	.	.
C#CCOCCOCCOCCNc1nc(N2CCN(C(=O)CCCCCCCCCCNC(=O)[C@H](CCCCN)n3cc(CCO)nn3)CC2)nc(N2CCN(C(=O)CCCCCCCCCCNC(=O)[C@@H]([C@H](C)O)n3cc(C)nn3)CC2)n1	-1.5	14.7	0.6	6.3	.	.	.	.
Cc1ccc(C(=O)Nc2nc(-c3ccccn3)cs2)s1	4.5	33.8*	4.9	50.8	32.5*	-1.4	-8.0	-39.5
Cc1ccc(N=c2c([N+](=O)[O-])nn(-c3ccc4c(c3)OCCO4)n2O)c(Cl)c1	-0.6	-3.8	0.4	.	.	.	.	.
CCc1ccc(Nc2n[n+](-c3ccccc3)c(-c3ccc(OCc4ccccc4)cc3)s2)cc1	2.4	12.4	0.5	-5.7	.	.	.	.
Cc1ccc(C(=O)N[C@H](C(=O)Nc2cccc(S(=O)(=O)N3CCOCC3)c2)C(C)C)cc1	.	.	.	-2.3	.	.	.	.
Nc1nc(-c2ccccn2)nc(N)c1Cc1ccc(Cl)cc1Cl	3.3	34.1*	2.3	91.4*	46.9*	4.6	100.1*	49.0
COc1ccc(C)cc1S(=O)(=O)Nc1cc2c3c(c1)CCN3C(=O)CC2	2.9	-5.6	-1.6	-7.7	.	.	.	.
Cc1ccc(NS(=O)(=O)c2cc(Br)cnc2N)c(Cl)c1	1.9	-4.4	-1.7	-11.0	.	.	.	.
